Assay outcomes from PubChem BioAssay.
Most compounds without a hit are left out; they make up all but 3.7% or so of the library.
Kir21 inh: blocks the mouse Kir2.1 inward-rectifier potassium channel; P35561; HEK293-Kir2.1, FluxOR thallium flux fluorescence; hits give low values; B-score at 10 µM; 310,000 compounds, 0.85% hits; AID 1672;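 active = fluorescence ratio B-score at or below minus 3 SD of library scores, with starting-brightness B-score within 2 SD, cut at about -4.2 in these data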;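 also: channel flux triggered by added potassium and thallium sulfate stimulus; B-score of peak minus minimum fluorescence over baseline after thallium stimulus; more negative B-score means stronger Kir2.1 block with less thallium influx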
hERG protect: hERG (human) protection from proarrhythmic block; AID 1511; activation (rescue from dofetilide block), less the hit threshold, % at 10 µM; Q12809; CHO-hERG, FluxOR thallium flux, dofetilide IC70 present; 310,000 compounds, 0.51% hits;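 active = activation above the mean of controls blocked by dofetilide plus 5 SD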;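 also: thallium influx through hERG after potassium depolarization seen as dye fluorescence rise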
KCNK9 inh: human KCNK9 channel inhibition. Q9NPC2. B-score at 10 µM. AID 488922. 310,000 compounds, 1.2% hits. HEK293 KCNK9, FluxOR thallium flux fluorescence; hits give low values;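 active = ratio B-score over 3 SD below the library mean, with starting fluorescence within 5 SD of its mean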;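 also: negative B-score means less thallium flux so channel inhibition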
KCNK3 inh: human KCNK3 channel inhibition, primary screen | O14649 | CHO-KCNK3 thallium flux, FluxOR fluorescence; hits give low values | B-score at 10 µM | 340,000 compounds, 0.84% hits | AID 602410;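 active = B-score under library mean minus 4 SD, starting fluorescence ratio at most library mean plus 5 SD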;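 also: more negative B-score means stronger inhibition of thallium flux through KCNK3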
Target sequence (O14649 whole entry, looked up): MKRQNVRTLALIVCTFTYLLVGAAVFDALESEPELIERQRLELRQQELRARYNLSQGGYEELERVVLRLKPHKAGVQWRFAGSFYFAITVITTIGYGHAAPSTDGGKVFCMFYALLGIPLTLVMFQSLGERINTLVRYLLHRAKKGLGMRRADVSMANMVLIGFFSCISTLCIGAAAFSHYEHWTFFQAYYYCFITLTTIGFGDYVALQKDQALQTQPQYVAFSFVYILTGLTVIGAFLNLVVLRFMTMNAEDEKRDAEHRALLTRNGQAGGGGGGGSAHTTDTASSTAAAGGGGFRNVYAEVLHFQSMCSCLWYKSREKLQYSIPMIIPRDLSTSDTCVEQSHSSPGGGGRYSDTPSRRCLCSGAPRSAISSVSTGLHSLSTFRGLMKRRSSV
KCNQ1 act: potentiators or activators of human KCNQ1 potassium channel. P51787. CHO-K1 KCNQ1, thallium flux FluxOR fluorescence; hits give high values. B-score at 10 µM. 310,000 compounds, 0.35% hits;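 active = fluorescence ratio B-score, a plate-corrected score, at least three library SD, with initial intensity B-score within 5 SD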
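Assay system: CHO-K1 cells stably expressing KCNQ1; Medium: assay buffer with matched DMSO; Also added: K+/Tl+ depolarizing stimulus; Dosing: single dose; Timing: dye 90 min, compound 20 min, room temperature; Measured by: kinetic FluxOR thallium fluorescence, 10-s 1-Hz baseline, 110-s post-stimulus read; Read-out: peak-minus-minimum fluorescence over initial fluorescence, negative-control normalized, B-scored.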
KCNQ1 inh: blocks the human KCNQ1 potassium channel. P51787. CHO-K1 KCNQ1, FluxOR thallium flux fluorescence; hits give high values. B-score at 10 µM. 310,000 compounds, 1.3% hits;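 active = compounds whose thallium flux B-score, printed positive for inhibition, exceeds three library SD while starting fluorescence stays within three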;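 also: channel opened by potassium depolarization with thallium stimulus after 20 min compound exposure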
KCNK9 inh conf: human KCNK9 inhibitor confirmation; shares compounds with KCNK9 inh; HEK293 KCNK9 cells, FluxOR thallium flux fluorescence; inhibition, % at 10 µM; 4,900 compounds, 43% hits;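 active = thallium signal inhibited by more than 5 SD of the compound-free buffer control wells, on both duplicate plates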;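 also: 0% = assay buffer control wells without compound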
Kir21 sel: selectivity of KCNK9 modulators against mouse Kir2.1; shares compounds with KCNK9 inh; Kir2.1 cells, FluxOR thallium flux fluorescence; inhibition, % at 10 µM; 4,900 compounds, 4% hits; AID 492993;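 active = thallium signal drop more than 5 SD beyond the mean of the no-compound control wells, seen in both duplicate plates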;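 also: signal is fluorescence rise after thallium addition divided by baseline fluorescence; plate controls were assay buffer only for no effect and full block by chlorpromazine control for full effect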
HEK293 Tl ctr: non-induced cell nonspecific activity of KCNK9 modulators; inhibition, % at 10 µM; 4,900 compounds, 40% hits; AID 492997; non-induced KCNK9-HEK293, FluxOR thallium flux; shares compounds with KCNK9 inh;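 active = thallium signal drop beyond 5 SD of the untreated control mean, on both duplicate plates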;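 also: plate controls were buffer only IC0 wells for no effect and SID17386958 at its maximal inhibitory level for full effect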
The depositor's hits bear a star; i = inactive; . = no result shown.

SMILES	Kir21 inh	hERG protect	KCNK9 inh	KCNK3 inh	KCNQ1 act	KCNQ1 inh	KCNK9 inh conf	Kir21 sel	HEK293 Tl ctr
Brc1ccc(CSc2nccn2-c2ccccc2)cc1	-1.4	-8	i	i	i	i	i	i	i
CCN(CC)C(=O)c1sc2nc(-c3cccs3)cc(-c3ccc(Cl)cc3)c2c1N	0.19	-7	i	i	i	i	.	.	.
CC(C)C1Cc2c(sc(NC(=S)NC(=O)c3ccccc3)c2C#N)CO1 (stereo unspecified)	0.27	-11	i	i	i	i	.	.	.
O=C(N/N=C/c1cccs1)c1cc(-c2cccc3ccccc23)n[nH]1	-0.33	-5	-13*	i	i	i	54%*	i	32%*
Nc1c(C(=O)N/N=C/c2cccnc2)oc2nc(-c3ccccc3)cc(-c3ccco3)c12	1.2	-14	-11*	i	i	6*	i	i	31%*
COc1ccc(CC(=O)OCC(=O)NC2CCCC(C)C2C)cc1OC (stereo unspecified)	.	.	.	i	.	.	.	.	.
COC(=O)c1cc2occc2n1Cc1nc(-c2cccc(Cl)c2)oc1C	-1.5	-9	-9.3*	i	i	i	i	i	24%*
Cc1cc(C)nc(SCc2csc(-c3ccccc3)n2)n1	-1.6	-10	-11*	i	i	i	53%*	i	35%*
O=C(CSc1ccc2ccccc2n1)c1ccc2c(c1)OCO2	-1.4	-5	-8.3*	i	i	i	39%*	i	36%*
c1ccc(C(c2ccccc2)N2CCN(Cc3nnnn3C3CCCC3)CC2)cc1	-1.4	-11	-9*	i	i	i	41%*	i	i
CC(C)CC(C(=O)Nc1cccc(O)c1)N1C(=O)c2ccccc2C1=O (stereo unspecified)	1.5	-2	i	i	i	i	.	.	.
Cc1ccc(CNC(=O)CCn2cc(-c3ccc(C)cc3)nc2-c2ccncc2)cc1	2.2	-7	i	i	i	i	.	.	.
O=C(Nc1ccccn1)c1cc(-c2ccc(Cl)s2)nc2ccccc12	.	.	.	i	.	.	.	.	.
O=C(N/N=C/c1cc(Cl)cc([N+](=O)[O-])c1O)c1cc(-c2ccccn2)nc2ccccc12	1.4	-18	i	i	i	i	i	i	28%*
COc1cccc(/C=C(/C(=O)OCC(=O)NC2CCCC(C)C2C)c2ccccc2)c1 (stereo unspecified)	-0.16	-30	-9.3*	i	i	10*	43%*	i	44%*
O=C(NCc1ccco1)c1cc(S(=O)(=O)N2CCCc3ccccc32)ccc1Cl	-0.17	-11	i	i	i	i	i	i	i
COc1ccc(C#Cc2ccc3c(=O)c4ccccc4n(C)c3c2)cc1	1.1	-15	i	i	i	i	i	i	i
O=C(N/N=C/c1cccs1)c1cc(-c2ccc(Cl)s2)[nH]n1	-0.26	-13	i	i	i	i	.	.	.
CC(=O)Nc1cc2cc(NS(=O)(=O)c3ccc(C)cc3)ccc2oc1=O	-0.02	-7	i	i	i	i	.	.	.
Cc1onc(-c2c(Cl)cccc2Cl)c1C(=O)c1ccc(F)cc1	-2.2	-8	i	i	i	i	.	.	.
C[n+]1cccc(/C=N/Nc2nc(Cl)c(C#N)c(Cl)c2Cl)c1	0.21	-5	i	i	i	i	i	i	i
N/C(Cc1ccccc1)=N\OC(=O)c1cccc2ccccc12	-3	-5	-11*	i	i	i	i	i	i
CCc1cc(C(=O)OC)c(NC(=O)CN2CCN(C(=O)c3ccco3)CC2)s1	1.7	-2	i	i	i	i	.	.	.
O=C(CCc1ccccc1)n1nc(-c2ccccc2)nc1NCc1ccco1	0.02	-9	-8.4*	i	i	i	i	i	33%*
Cc1nc(S(=O)(=O)Nc2ccccc2C(=O)NCC2CC2)cn1C	1.1	-1	i	i	i	i	.	.	.
SMILES	Kir21 inh	hERG protect	KCNK9 inh	KCNK3 inh	KCNQ1 act	KCNQ1 inh	KCNK9 inh conf	Kir21 sel	HEK293 Tl ctr
Cn1cc(Br)c(C(=O)n2cc(Br)cn2)n1	-1.8	-8	i	i	i	i	.	.	.
CC(C)(C)c1ccc(C(=O)NCC(=O)OCC(=O)c2ccc3c(c2)-c2ccccc2C3)cc1	0.48	-4	i	i	i	i	.	.	.
CC(C)CCn1nnnc1CN1CCN(C(c2ccccc2)c2ccccc2)CC1	-1.2	-11	i	i	i	i	.	.	.
CCOc1ccc(NC(=O)c2cn(-c3ccc(OCC)cc3)c(=O)c3cc(OC)c(OC)cc23)cc1	-1	-10	i	i	i	i	.	.	.
Cc1cc(C)c(O)c(-c2n[nH]c3c2C(c2cccc(O)c2)N(Cc2ccco2)C3=O)c1 (stereo unspecified)	1.4	-9	-11*	i	i	i	58%*	i	41%*
COC(=O)C1CN(C(=O)COc2cc(C)c(Cl)c(C)c2)c2ccccc2O1 (stereo unspecified)	0.18	-1	-9.9*	i	i	i	i	i	34%*
COc1ccccc1/C=C(/C(=O)OCC(=O)Nc1ccccc1C(C)C)c1ccccc1	0.14	-5	-9.5*	i	i	i	51%*	i	39%*
COc1cc(C)ccc1OCCOc1c(Cl)cc(Cl)cc1Cl	0.15	-12	i	i	i	i	.	.	.
Cc1cc(O)c(C(C)C)cc1NC(=S)Nc1cc(C(C)C)c(O)cc1C	.	.	.	i	.	.	.	.	.
Oc1ccc(/C=N/n2c(COc3ccccc3)n[nH]c2=S)c(O)c1	1.2	-15	-8.3*	i	i	i	48%*	i	35%*
O=C(c1ccccc1)C(O)C(c1ccccc1)N1CCOCC1 (stereo unspecified)	1.4	-6	i	i	i	i	.	.	.
N#Cc1ccc(-c2cccnc2)nc1SCc1ccc(Cl)cc1Cl	0.54	-4	-13*	i	i	i	46%*	i	38%*
Cc1nn(Cc2ccccc2)c(=O)n1N(C)c1ncc(C(F)(F)F)cc1Cl	-0.16	-4	i	i	i	i	i	i	i
